Consider two compounds from ChEMBL document CHEMBL1126752, “Synthesis and biological activity of cis-(3aR)-(-)-2,3,3a,4,5,9b-hexahydro- 3-propyl-1H-benz[e]indole-9-carboxamide: a potent and selective 5-HT1A receptor agonist with good oral availability” (J Med Chem, 1993).

Test [1] relates to Rattus norvegicus. The experiment in a line: In vivo motor activity at 50 umol/kg (po) in male rats expressed as accumulated counts/30 min (p < 0.001). Type of test: functional.
For test [2], the system named is Rattus norvegicus. The experiment in a line: 5-HTP accumulation in corpus striatum of reserpinized rats following subcutaneous administration. Type of test: functional. The note with it: sc.
Test [3] relates to Rattus norvegicus. Kind of test: DOPA accumulation in hemispheres of reserpinized rats following subcutaneous administration at highest dose tested (50 umol/kg); Inactive. Type of test: functional, organism-based.
The subject of test [4] is Rattus norvegicus. Kind of test: DOPA accumulation in hemispheres of reserpinized rats following peroral administration at highest dose tested (50 umol/kg); Inactive. Type of test: functional, organism-based.
For test [5], the system named is Rattus norvegicus. The experiment in a line: In vivo motor activity at 5 umol/kg (sc) in male rats expressed as accumulated counts/30 min (p < 0.001). Type of test: functional.
In test [6] the target is T1, 5-hydroxytryptamine receptor 1A (Homo sapiens, UniProt P08908).
T1 sequence (P08908 whole entry): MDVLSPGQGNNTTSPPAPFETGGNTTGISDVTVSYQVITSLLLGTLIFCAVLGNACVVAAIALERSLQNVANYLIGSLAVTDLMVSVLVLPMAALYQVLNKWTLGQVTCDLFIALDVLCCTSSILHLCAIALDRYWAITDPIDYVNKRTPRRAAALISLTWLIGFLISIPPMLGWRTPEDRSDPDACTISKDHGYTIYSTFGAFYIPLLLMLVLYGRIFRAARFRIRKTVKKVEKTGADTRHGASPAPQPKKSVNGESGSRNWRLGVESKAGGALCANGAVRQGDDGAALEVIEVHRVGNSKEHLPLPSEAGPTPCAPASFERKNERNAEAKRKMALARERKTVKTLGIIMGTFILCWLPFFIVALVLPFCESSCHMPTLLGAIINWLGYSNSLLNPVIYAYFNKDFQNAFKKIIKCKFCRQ
Kind of test: Binding affinity against [3H]8-OH-DPAT-labeled 5-hydroxytryptamine 1A receptor sites in cloned CHO cells. Type of test: cell-based. Put shortly:
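Competition binding against [3H]-8-OH-DPAT (85 Ci/mmol, 1.2 nM) using 11 dilutions of test compound. Receptor was cloned mammalian 5-HT1A expressed in CHO-K1 cells. IC50 from a one-site nonlinear least-squares fit, converted to Ki by Cheng-Prusoff. Ki reported ±SEM.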

Test [7] concerns Mus musculus. The experiment in a line: Effect on hypothermia in mice following subcutaneous administration. The note with it: sc.
The subject of test [8] is Rattus norvegicus. Kind of test: 5-HTP accumulation in limbic system of reserpinized rats following peroral administration. Type of test: functional. The note with it: po.
The species entered for test [9] is Rattus norvegicus. Kind of test: Inhibition of 5-HT1A cell firing in rats. Type of test: functional. Put shortly: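 Male Sprague-Dawley rats (280-330 g) under chloral hydrate anesthesia (400 mg/kg ip), drug given iv via femoral vein in distilled water. Dorsal raphe serotonergic neurons recorded extracellularly and confirmed histologically by dye deposit. Firing rate followed by integrated ratemeter.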

In test [10] the test system is Mus musculus. The experiment in a line: Swimming activity of the treated mice/control mice at 6.6 umol/kg, sc. Type of test: functional.
Test [11] concerns Felis catus. The experiment in a line: Maximum decrease in sympathetic nerve discharge in anesthetized cat. Type of test: functional. Put shortly: (§1)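 Adult cats (2.5-4.0 kg) anesthetized with ketamine 11 mg/kg im then chloralose 80 mg/kg iv. Animals paralyzed with gallamine, ventilated, and kept at 37-38 °C. Blood pressure recorded via femoral artery. Sympathetic activity quantified by cumulative integration. Increasing doses given iv cumulatively at 20-min intervals.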

Test [12] is filed under the species Rattus norvegicus. The experiment in a line: Compound was tested for gross behavioral response in rats; full-blown 5-HT syndrome. Type of test: functional, organism-based.
In test [13] the test system is Felis catus. Kind of test: Inhibition of sympathetic nerve discharge (SND) in anesthetized cat. Type of test: functional. Put shortly: as §1
The test system of test [14] is Rattus norvegicus. The experiment in a line: 5-HTP accumulation in corpus striatum of reserpinized rats following peroral administration. The note with it: po. Type of test: functional.
Test [15] relates to Rattus norvegicus. Kind of test: 5-HTP accumulation in hemispheres of reserpinized rats following subcutaneous administration. Type of test: functional. The note with it: sc.
For test [16], the system named is Felis catus. Kind of test: Percent arterial blood pressure at sympathetic nerve discharge in anesthetized cat. Type of test: functional. Put shortly: as §1
Test [17] concerns Rattus norvegicus. Kind of test: DOPA accumulation in corpus striatum of reserpinized rats following peroral administration at highest dose tested (50 umol/kg); Inactive. Type of test: functional, organism-based.
Test [18] has as its system Rattus norvegicus. The experiment in a line: DOPA accumulation in corpus striatum of reserpinized rats following subcutaneous administration at highest dose tested (50 umol/kg); Inactive. Type of test: functional, organism-based.
In test [19] the test system is Rattus norvegicus. The experiment in a line: DOPA accumulation in limbic system of reserpinized rats following peroral administration at highest dose tested (50 umol/kg); Partially active. Type of test: functional, organism-based.
Test [20] relates to Rattus norvegicus. Kind of test: 5-HTP accumulation in limbic system of reserpinized rats following subcutaneous administration. The note with it: sc. Type of test: functional.
Test [21] has as its system Rattus norvegicus. The experiment in a line: DOPA accumulation in limbic system of reserpinized rats following subcutaneous administration at highest dose tested (50 umol/kg); Inactive. Type of test: functional, organism-based.
Test [22] deals with Mus musculus. Kind of test: Swimming activity of the treated mice/control mice at 39 umol/kg, sc (p < 0.01). Type of test: functional.
In test [23] the test system is Felis catus. The experiment in a line: Maximum decrease in blood pressure observed following 1 mg/kg dose in anesthetized cat. Type of test: functional. The arrangement: unit not given here. The gist of the method: as §1
In test [24] the test system is Mus musculus. Kind of test: Effect on hypothermia in mice following peroral administration. The note with it: po.
In test [25] the test system is Rattus norvegicus. Kind of test: 5-HTP accumulation in hemispheres of reserpinized rats following peroral administration. Type of test: functional. The note with it: po.
The test system of test [26] is Mus musculus. Kind of test: Swimming activity of the treated mice/control mice at 1.2 umol/kg, sc. Type of test: functional.
Test [27] relates to Mus musculus. The experiment in a line: Swimming activity of the treated mice/control mice at 12 umol/kg, sc (p < 0.001). Type of test: functional.
Test [28] has as its system Rattus norvegicus. Kind of test: In vivo motor activity at 50 umol/kg (sc) in male rats expressed as accumulated counts/30 min (p < 0.01). Type of test: functional.
Test [29] has as its system Mus musculus. The experiment in a line: Swimming activity of the treated mice/control mice at 39 umol/kg, sc (p < 0.001). Type of test: functional.
Test [30] has as its system Mus musculus. Kind of test: Swimming activity of the treated mice/control mice at 3.9 umol/kg, sc (p < 0.001). Type of test: functional.

SMILES strings stand for the structures. The source made the active and inactive calls. The rule behind the calls is not given here. Where only a bound is given, the exact number is not on record here.

For orientation: ED50 means the dose that gives a 50% effect, or the effect in half of the subjects. By Ki is commonly meant the equilibrium dissociation constant of an inhibitor or competing ligand from its target. Regarding `O=C(NCCN1CCN(c2cccc3c2OCC(CO)O3)CC1)c1ccc(F)cc1` (single isomer, unassigned; (+)), the “Accumulated counts/30 min” value in [1] was 135; in [5], 84. Further, the ED50 in test [2] stood at 0.55 µmol/kg; in [7] it was 0.16 µmol/kg; in test [8], 0.36 µmol/kg; in [9], 0.16 µmol/kg; in test [13] it was 0.14 µmol/kg; in [14] it was 0.27 µmol/kg. For the same compound, the ED50 in [15] was 0.63 µmol/kg; in test [19], “Weak activity”; in [20] it was 0.63 µmol/kg; in test [24] it was 1.6 µmol/kg; in [25], 0.36 µmol/kg. In addition, the ED50 result in test [3], in [4], in test [17], in test [18] and in [21] was “inactive” in each case. This compound gave a Ki in [6] of 2.9 nM. Moreover, the values for the Swimming activity in test [10] and in test [22] were 0.6 and 3.3, respectively. The Max decrease in test [11] worked out at 2; in test [23] it was 55. Further, the Response result in test [12] is “Active”. In addition, the BP in test [16] is 79%.

For `CCCN1CCC2c3c(cccc3C(N)=O)CC[C@@H]21` (single isomer, unassigned; (+)-3a), the ED50 is 1.6 µmol/kg in test [2]; 8.9 µmol/kg in test [7]; over 1.2 µmol/kg in [9]; 5.2 µmol/kg in test [15]; 1.8 µmol/kg in [20]; 28 µmol/kg in [24]. In addition, the Swimming activity in test [26] amounted to 1; in test [27], 4.7; in [29] it was 8.3; in [30] it was 4. Moreover, the affinity in test [6] corresponds to a Ki of 17 nM. Besides, the “Accumulated counts/30 min” value in test [28] is recorded as 17.
